Columns and labels:
[1] = test system: HeLa cells; assay: Cytotoxicity; type: cell-based
[2] = test system: NCI-60 cell panel; assay: NCI-60 cell panel, Sulforhodamine B assay; type: cell-based; conditions: NCI-60 panel
Summary of the method: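 NCI-60 panel screen. Viability read by Sulforhodamine B staining of total protein, a measure of cell number rather than metabolic activity. Values are GI50, defined from the change in cell counts relative to the starting number of cells. Some panel lines were not tested.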

[3] = test system: MA9.3 AML cell line; assay: Cytotoxicity in MA9.3 AML cells; type: cell-based, human; conditions: for therapeutic index: between MA9.3 AML cell line and non-cancerous human CD34+ blood stem/progenitor cells
[4] = test system: human CD34+ blood stem/progenitor cells; assay: Cytotoxicity in normal CD34+ blood stem/progenitor cells; type: cell-based

Structure (SMILES): CC(C)N(CCOc1ccc(O)cc1)c1ccccc1 [Compound 4]
- decrease in potency relative to compound 2 [1]: 3 fold

Structure (SMILES): Oc1ccc(OCCN(CCOc2ccc(O)cc2)c2ccccc2)cc1 [Compound 5]
- potency relative to compound 3 [1]: potency doubled
- range of distribution of GI50 values [2]: 55 fold

Structure (SMILES): CN(CCCOc1ccc(O)cc1)c1ccccc1 [Compound 7]
- range of distribution of GI50 values [2]: 53 fold

Structure (SMILES): CN(C(=O)COc1ccc(O)cc1)c1ccccc1 [Compound 11]
- potency / anticancer cell activity (in words) [1]: anticancer cell activity was eliminated

Structure (SMILES): CCOc1ccc(O)cc1 [Compound 12]
- potency / anticancer cell activity (in words) [1]: no potency

Structure (SMILES): CN(CCCOc1ccccc1)c1ccccc1 [Compound 13]
- potency / anticancer cell activity (in words) [1]: complete loss of potency

Structure (SMILES): CN(CCCBr)c1ccccc1 [Compound 14]
- potency / anticancer cell activity (in words) [1]: loss of potency

Structure (SMILES): N.N.[Cl][Pt][Cl] [cisplatin]
- IC50 ([3]; MA9.3 AML cells): 14 ± 0.7 µM
- therapeutic index [3]: 1.0 ± 0.2
- IC50 [4]: 15 ± 2 µM

Structure (SMILES): COc1cccc2c1C(=O)c1c(O)c3c(c(O)c1C2=O)C[C@@](O)(C(=O)CO)C[C@@H]3O[C@H]1C[C@H](N)[C@H](O)[C@H](C)O1 [doxorubicin]
- therapeutic index [3]: 0.9 ± 0.2

Source: PMC3677216 (Bioorganic & medicinal chemistry letters, 2013)
